The record followed here is ChEMBL document CHEMBL4014350, “Alkoxyurea-Based Histone Deacetylase Inhibitors Increase Cisplatin Potency in Chemoresistant Cancer Cell Lines” (J Med Chem, 2017).

Test [1] is described as follows: Inhibition of HDAC in human CAL27 cells using Boc-Lys(epsilon-Ac)-AMC as substrate preincubated for 18 hrs followed by substrate addition measured after 3 hrs by fluorescence assay. The test is classed as cell-based. The settings on record: CAL-27.
Test [2] can be described thus: Inhibition of HDAC in human A2780CisR cells using Boc-Lys(epsilon-Ac)-AMC as substrate preincubated for 18 hrs followed by substrate addition measured after 3 hrs by fluorescence assay. Format: cell-based.
Test [3] relates to CAL-27. Description: Potentiation of 0.316 uM cisplatin-induced cytotoxicity against human CAL27 cells assessed as decrease in cell viability by measuring combination index at 500 uM preincubated for 48 hrs followed by cisplatin treatment measured after 72 hrs by MTT assay. The test is classed as functional. As to conditions: in the assay text read “at 500 nM” for “at 500 uM”. Summed up: (§1)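 Cal27 and cisplatin-resistant Cal27CisR cells were preincubated with the HDAC inhibitor for 48 h, then given cisplatin in combination. Viability was read by MTT after 72 h. The combination index was computed by the Chou–Talalay method: CI > 1 is antagonism, CI = 1 is additive, and CI < 0.9 is synergism. Points with fraction affected below 0.20 were flagged.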
For orientation: Formazan colour is commonly taken as a measure of viable cells.

Test [4] has as its system CAL-27. Briefly: Potentiation of 5 uM cisplatin-induced cytotoxicity against human CAL27 cells assessed as decrease in cell viability by measuring combination index at 700 uM preincubated for 48 hrs followed by cisplatin treatment measured after 72 hrs by MTT assay. As to conditions: in the assay text read “at 700 nM” for “at 700 uM”. The test is classed as functional. Summed up:
(§2)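 HDAC inhibitor was added 48 h before cisplatin, then cells were exposed to cisplatin for 72 h and viability was read by MTT assay. Combination index was computed by the Chou–Talalay method: CI > 1 is antagonism, CI = 1 additive, CI < 0.9 synergism. Points with fraction affected below 0.20 were flagged.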

Test [5] addresses T1, Histone deacetylase 1/6 (Homo sapiens) (UniProt Q13547+Q9UBN7). Briefly: Inhibition of HDAC1/HDAC6 in human Cal27CisR cells assessed as potentiation of 1 uM cisplatin-induced cytotoxicity by measuring combination index at 600 uM preincubated for 48 hrs followed by cisplatin treatment measured after 72 hrs by MTT assay. Format: cell-based. The essentials:
(§3)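 Cal27CisR cells preincubated 48 h with the HDAC inhibitor, then exposed to cisplatin for 72 h. Viability read by MTT. Combination index calculated by the Chou–Talalay method: CI > 1 antagonism, CI = 1 additive, CI < 0.9 synergism. Points with fraction affected below 0.20 are flagged. Values are the mean of three experiments.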

Test [6] has as its target T1, Histone deacetylase 1/6 (Homo sapiens). Description: Inhibition of HDAC1/HDAC6 in human Cal27CisR cells assessed as potentiation of 3.16 uM cisplatin-induced cytotoxicity by measuring combination index at 700 nM preincubated for 48 hrs followed by cisplatin treatment measured after 72 hrs by MTT assay.
The subject of test [7] is CAL-27. Briefly: Potentiation of cisplatin-induced cytotoxicity against human CAL27 cells assessed as decrease in cell viability at 0.5 uM preincubated for 48 hrs followed by cisplatin treatment measured after 72 hrs by MTT assay relative to cisplatin alone. The test is classed as functional. Summed up: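 Cells were preincubated 48 h with HDAC inhibitor, then cisplatin was added over a concentration range for 72 h, with MTT read-out. Shift factor is cisplatin-alone IC50 divided by combination IC50. Data are mean ± SEM of pooled data from at least three independent experiments, each in triplicate. Significance was by t test (p < 0.05).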

The test system of test [8] is CAL-27. Briefly: Potentiation of 0.316 uM cisplatin-induced cytotoxicity against human CAL27 cells assessed as decrease in cell viability by measuring combination index at 400 uM preincubated for 48 hrs followed by cisplatin treatment measured after 72 hrs by MTT assay. As to conditions: in the assay text read “at 400 nM” for “at 400 uM”. Format: functional. Summed up: as §1

Test [9] relates to CAL-27. Briefly: Potentiation of 0.5 uM cisplatin-induced cytotoxicity against human CAL27 cells assessed as decrease in cell viability by measuring combination index at 400 uM preincubated for 48 hrs followed by cisplatin treatment measured after 72 hrs by MTT assay. The test is classed as functional. As to conditions: in the assay text read “at 400 nM” for “at 400 uM”. Summed up:
as §1

Test [10] has as its system CAL-27. Briefly: Potentiation of 1 uM cisplatin-induced cytotoxicity against human CAL27 cells assessed as decrease in cell viability by measuring combination index at 300 uM preincubated for 48 hrs followed by cisplatin treatment measured after 72 hrs by MTT assay. Format: functional. Summed up:
as §2

For test [11], the system named is CAL-27. Description: Potentiation of 1 uM cisplatin-induced cytotoxicity against human CAL27 cells assessed as decrease in cell viability by measuring combination index at 400 uM preincubated for 48 hrs followed by cisplatin treatment measured after 72 hrs by MTT assay. Format: functional. Summed up:
as §2

In test [12] the test system is CAL-27. Briefly: Potentiation of 0.5 uM cisplatin-induced cytotoxicity against human CAL27 cells assessed as decrease in cell viability by measuring combination index at 100 uM preincubated for 48 hrs followed by cisplatin treatment measured after 72 hrs by MTT assay. Format: functional. The settings on record: in the assay text read “at 100 nM” for “at 100 uM”. Summed up: as §1

Test [13] deals with CAL-27. Description: Potentiation of 5 uM cisplatin-induced cytotoxicity against human CAL27 cells assessed as decrease in cell viability by measuring combination index at 100 uM preincubated for 48 hrs followed by cisplatin treatment measured after 72 hrs by MTT assay. Format: functional. As to conditions: in the assay text read “at 100 nM” for “at 100 uM”. Summed up: as §2

Test [14] relates to CAL-27. Description: Potentiation of 5 uM cisplatin-induced cytotoxicity against human CAL27 cells assessed as decrease in cell viability by measuring combination index at 300 uM preincubated for 48 hrs followed by cisplatin treatment measured after 72 hrs by MTT assay. The settings on record: in the assay text read “at 300 nM” for “at 300 uM”. Format: functional. The essentials: as §2

In test [15] the test system is CAL-27. Description: Potentiation of 5 uM cisplatin-induced cytotoxicity against human CAL27 cells assessed as decrease in cell viability by measuring combination index at 400 uM preincubated for 48 hrs followed by cisplatin treatment measured after 72 hrs by MTT assay. The test is classed as functional. As to conditions: in the assay text read “at 400 nM” for “at 400 uM”. Summed up: as §2

The target of test [16] is T1, Histone deacetylase 1/6 (Homo sapiens). Description: Inhibition of HDAC1/HDAC6 in human Cal27CisR cells assessed as potentiation of 3.16 uM cisplatin-induced cytotoxicity by measuring combination index at 100 uM preincubated for 48 hrs followed by cisplatin treatment measured after 72 hrs by MTT assay. The test is classed as cell-based. The essentials:
as §3

Test [17] has the same target. Description: Inhibition of HDAC1/HDAC6 in human Cal27CisR cells assessed as potentiation of 3.16 uM cisplatin-induced cytotoxicity by measuring combination index at 200 uM preincubated for 48 hrs followed by cisplatin treatment measured after 72 hrs by MTT assay. Format: cell-based. Summed up:
as §3

Test [18] shares this target. Briefly: Inhibition of HDAC1/HDAC6 in human Cal27CisR cells assessed as potentiation of 3.16 uM cisplatin-induced cytotoxicity by measuring combination index at 300 uM preincubated for 48 hrs followed by cisplatin treatment measured after 72 hrs by MTT assay. The test is classed as cell-based. The essentials: as §3
For test [19] the target is unchanged. Description: Inhibition of HDAC1/HDAC6 in human Cal27CisR cells assessed as potentiation of 5 uM cisplatin-induced cytotoxicity by measuring combination index at 400 uM preincubated for 48 hrs followed by cisplatin treatment measured after 72 hrs by MTT assay. The test is classed as cell-based. Summed up:
as §1

Another test deals with Cal27CisR. Briefly: Induction of apoptosis in human Cal27CisR cells at 1 uM for 48 hrs by propidium iodide dye-based flow cytometry. Format: functional, cell-based. (In general: In flow cytometry, cells or beads pass a laser one at a time.)
Test [20] deals with T1, Histone deacetylase 1/6 (Homo sapiens). Briefly: Inhibition of HDAC1/HDAC6 in human Cal27CisR cells assessed as potentiation of 20 uM cisplatin-induced cytotoxicity by measuring combination index at 300 nM preincubated for 48 hrs followed by cisplatin treatment measured after 72 hrs by MTT assay.

The structures appear in SMILES notation. Activity calls are given as the source filed them. The calls are words filed in the database; no cut-off is given here.

T1 sequence (Q13547 whole entry, looked up): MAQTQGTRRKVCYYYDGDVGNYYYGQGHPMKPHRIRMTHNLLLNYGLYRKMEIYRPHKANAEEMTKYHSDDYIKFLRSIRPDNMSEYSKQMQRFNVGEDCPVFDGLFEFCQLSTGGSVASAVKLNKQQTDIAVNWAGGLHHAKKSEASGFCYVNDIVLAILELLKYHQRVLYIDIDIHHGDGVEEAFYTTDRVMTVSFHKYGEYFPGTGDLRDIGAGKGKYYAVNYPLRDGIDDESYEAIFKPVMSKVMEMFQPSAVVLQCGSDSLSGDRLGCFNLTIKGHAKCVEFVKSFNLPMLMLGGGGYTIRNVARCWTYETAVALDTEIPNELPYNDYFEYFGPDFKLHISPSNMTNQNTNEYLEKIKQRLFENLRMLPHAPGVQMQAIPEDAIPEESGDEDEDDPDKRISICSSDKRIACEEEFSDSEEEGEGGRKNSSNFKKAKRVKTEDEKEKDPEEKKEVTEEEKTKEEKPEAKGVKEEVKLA
T1 sequence (Q9UBN7 whole entry, looked up): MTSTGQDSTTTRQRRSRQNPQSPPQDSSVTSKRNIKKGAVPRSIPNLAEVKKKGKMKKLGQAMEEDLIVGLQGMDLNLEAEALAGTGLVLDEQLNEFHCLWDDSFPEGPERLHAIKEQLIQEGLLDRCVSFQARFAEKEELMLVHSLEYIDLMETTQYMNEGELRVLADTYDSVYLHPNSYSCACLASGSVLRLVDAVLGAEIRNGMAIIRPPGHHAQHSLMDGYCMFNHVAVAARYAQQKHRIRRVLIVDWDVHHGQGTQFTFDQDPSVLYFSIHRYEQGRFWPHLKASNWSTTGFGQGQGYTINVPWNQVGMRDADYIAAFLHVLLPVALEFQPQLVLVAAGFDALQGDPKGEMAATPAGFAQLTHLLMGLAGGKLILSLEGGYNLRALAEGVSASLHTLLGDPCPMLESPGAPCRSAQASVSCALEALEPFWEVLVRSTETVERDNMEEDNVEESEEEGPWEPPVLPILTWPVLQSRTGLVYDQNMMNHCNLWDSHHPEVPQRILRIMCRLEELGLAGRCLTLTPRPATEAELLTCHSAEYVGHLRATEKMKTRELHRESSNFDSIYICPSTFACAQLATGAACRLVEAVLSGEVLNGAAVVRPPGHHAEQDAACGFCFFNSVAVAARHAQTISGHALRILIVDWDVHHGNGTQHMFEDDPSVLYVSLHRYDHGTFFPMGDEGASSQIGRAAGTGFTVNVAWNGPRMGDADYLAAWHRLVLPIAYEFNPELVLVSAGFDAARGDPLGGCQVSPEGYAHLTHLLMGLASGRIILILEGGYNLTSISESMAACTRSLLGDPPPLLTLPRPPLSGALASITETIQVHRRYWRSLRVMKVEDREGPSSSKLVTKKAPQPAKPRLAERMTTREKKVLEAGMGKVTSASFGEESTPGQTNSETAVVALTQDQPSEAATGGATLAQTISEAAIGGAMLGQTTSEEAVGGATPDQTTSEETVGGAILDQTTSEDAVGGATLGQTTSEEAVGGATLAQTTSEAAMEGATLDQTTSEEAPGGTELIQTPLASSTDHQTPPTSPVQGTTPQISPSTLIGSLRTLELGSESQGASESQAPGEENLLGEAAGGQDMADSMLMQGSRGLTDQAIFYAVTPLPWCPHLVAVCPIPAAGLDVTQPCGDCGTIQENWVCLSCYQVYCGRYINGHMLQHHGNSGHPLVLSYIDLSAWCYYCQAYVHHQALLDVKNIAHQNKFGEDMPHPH

Turning to `COc1cc(NC(=O)NOCCCCCC(=O)NO)c2ncccc2c1`, the IC50 in test [1] was 900 nM; in test [2], 500 nM. In addition, the CI with CAL-27 [3] was 0.86; in the test with CAL-27 [4] it was 0.32; in [5], under 0.2; in [6], 0.56.
For the compound `COc1cc(NC(=O)NOCCCCCC(=O)NO)c2nccc(C)c2c1`, the IC50 in test [1] was determined as 600 nM; in test [2], 400 nM. In the test on CAL-27 [7], the “fold change (FC)” value is on record as 6.1. For the same compound, the CI is on record as under 0.2 in the test with CAL-27 [8]; 0.91 in the test on CAL-27 [9]; 0.44 with CAL-27 [10]; 0.39 in the test with CAL-27 [11]; under 0.2 in the test with CAL-27 [12]; 0.5 with CAL-27 [13]. The CI in the test with CAL-27 [14] is 0.25; in the test on CAL-27 [15], 0.29; with CAL-27 [4], 0.41; in test [5], under 0.2; in [16], under 0.2; in test [17], under 0.2. For the same compound, the CI in [18] was under 0.2; in test [19], 0.56; in test [20], 0.34; in [6] it was 0.28. The result in the test with Cal27CisR was inactive.
For `COc1cc(NC(=O)NOCCCCCC(=O)NO)c2nc(OC)cc(C)c2c1`, the IC50 in test [1] and in [2] was 500 nM in each case. The “fold change (FC)” value in the test on CAL-27 [7] turned out to be 8.7. Moreover, the CI in the test on CAL-27 [3] was 0.79; in the test with CAL-27 [8], 0.97; in the test with CAL-27 [9] it was 0.75; with CAL-27 [10], 0.64; in the test with CAL-27 [11], 0.51; in the test on CAL-27 [12] it was under 0.2. Besides, the CI is 0.26 in the test on CAL-27 [13]; 0.32 in the test on CAL-27 [14]; 0.36 in the test on CAL-27 [15]; 0.64 in the test on CAL-27 [4]; 0.56 in test [5]; 0.89 in test [16]. In addition, the CI was 0.87 in [17]; 0.46 in test [18]; 0.19 in [19]; 0.17 in [20]; 0.28 in test [6]. Besides, the outcome in the test on Cal27CisR was inactive.

What is called IC50 is the point on the concentration scale where inhibition reaches its midpoint. Higher therefore signals weaker potency.
